The text below walks through data of ChEMBL document CHEMBL3580589, “Discovery of Quinazoline-Based Fluorescent Probes to α1-Adrenergic Receptors” (ACS Med Chem Lett, 2015).

The target of data set [1] is T1, Alpha-1D adrenergic receptor (Homo sapiens, UniProt P25100).
T1 sequence (P25100 whole entry): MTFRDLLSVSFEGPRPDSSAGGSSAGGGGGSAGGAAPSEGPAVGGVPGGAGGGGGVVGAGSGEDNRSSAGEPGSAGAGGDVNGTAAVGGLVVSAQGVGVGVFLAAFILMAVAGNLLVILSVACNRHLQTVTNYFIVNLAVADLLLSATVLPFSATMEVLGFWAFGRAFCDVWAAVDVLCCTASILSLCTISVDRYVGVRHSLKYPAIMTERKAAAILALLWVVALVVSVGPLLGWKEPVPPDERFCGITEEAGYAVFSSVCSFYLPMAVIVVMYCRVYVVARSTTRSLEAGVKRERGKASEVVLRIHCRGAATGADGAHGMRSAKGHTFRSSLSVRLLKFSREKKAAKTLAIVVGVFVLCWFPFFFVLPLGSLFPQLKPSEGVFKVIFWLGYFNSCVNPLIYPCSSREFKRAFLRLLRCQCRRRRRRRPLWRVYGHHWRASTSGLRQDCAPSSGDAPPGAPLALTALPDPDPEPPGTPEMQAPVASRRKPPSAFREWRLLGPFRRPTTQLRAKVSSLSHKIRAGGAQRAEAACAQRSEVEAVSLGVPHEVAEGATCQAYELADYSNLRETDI
Briefly: Displacement of [3H]-Prazosin from human alpha-1D adrenergic receptor transfected in CHO cell membranes after 2 hrs by microplate scintillation counting analysis. In outline:
(§1)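 Radioligand competition binding used [3H]prazosin on membranes from CHO cells transfected with human cloned α1A-, α1B- or α1D-adrenoceptors.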

A short description of data set [2]: Cytotoxicity against HEK293A cells transfected with alpha-1A adrenergic receptor assessed as cell viability by sulforhodamine B assay. The format is cell-based. The settings on record: Homo sapiens, HEK293-A. An outline of the steps:
(§2)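 Standard sulforhodamine B colorimetric assay in HEK293A cells stably transfected with α1A-AR or α1D-AR.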

Data set [3] can be described thus: Cytotoxicity against HEK293A cells transfected with alpha-1D adrenergic receptor assessed as cell viability by sulforhodamine B assay. The format is cell-based. The note with it: Homo sapiens, HEK293-A. In outline:
as §2

For data set [4], the target named is T2, Alpha-1A adrenergic receptor (Homo sapiens) (UniProt P35348).
T2 sequence (whole entry): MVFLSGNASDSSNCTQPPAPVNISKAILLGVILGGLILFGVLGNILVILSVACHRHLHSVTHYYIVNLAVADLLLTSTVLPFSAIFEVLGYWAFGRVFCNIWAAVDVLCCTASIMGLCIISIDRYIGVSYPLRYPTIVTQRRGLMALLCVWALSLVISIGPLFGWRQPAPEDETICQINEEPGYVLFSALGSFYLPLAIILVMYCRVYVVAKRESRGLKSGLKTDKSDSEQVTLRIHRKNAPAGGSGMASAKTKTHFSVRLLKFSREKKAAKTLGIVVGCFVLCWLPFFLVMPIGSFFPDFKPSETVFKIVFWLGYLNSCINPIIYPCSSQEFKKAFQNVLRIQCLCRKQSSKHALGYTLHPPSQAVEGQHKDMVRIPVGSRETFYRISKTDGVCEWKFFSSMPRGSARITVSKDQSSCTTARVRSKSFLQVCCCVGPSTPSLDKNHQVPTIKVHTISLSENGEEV
As to the kind of experiment: Binding affinity to alpha-1A adrenergic receptor (unknown origin) transfected in HEK293A cells at 15 nM measured 5 mins post wash out by DiD dye-based confocal microscopic analysis. The settings on record: HEK293-A. It is filed as cell-based. In outline:
(§3)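 HEK293A cells stably transfected with α1A-AR or α1D-AR, or untransfected HEK293A cells, were incubated with the probe at 15 nM plus the membrane dye DiD for 5 min at 37 °C. Cells were washed immediately and imaged by confocal fluorescence microscopy at identical exposure times.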

In data set [5] the target is T3, Alpha-1D adrenergic receptor (Homo sapiens) (UniProt P25100).
T3 sequence (whole entry): T1 sequence (P25100 whole entry)
Briefly: Binding affinity to alpha-1D adrenergic receptor (unknown origin) transfected in HEK293A cells at 15 nM measured 5 mins post wash out by DiD dye-based confocal microscopic analysis. The format is cell-based. The settings on record: HEK293-A. An outline of the steps:
as §3

Data set [6] addresses T2, Alpha-1A adrenergic receptor (Homo sapiens). Briefly: Binding affinity to alpha-1A adrenergic receptor (unknown origin) transfected in HEK293A cells at 15 nM measured 5 mins post wash out by DiD dye-based confocal microscopic analysis in presence of alpha1 adrenergic receptor antagonist tamsulosin. It is filed as cell-based. The settings on record: HEK293-A. An outline of the steps:
(§4)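 α1A-AR- or α1D-AR-transfected HEK293A cells were incubated with the probe at 15 nM, DiD and tamsulosin at 300 nM as competitor for 5 min at 37 °C. Cells were washed immediately and imaged by confocal microscopy at identical exposure.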

Data set [7] concerns the target T3, Alpha-1D adrenergic receptor (Homo sapiens). Briefly: Binding affinity to alpha-1D adrenergic receptor (unknown origin) transfected in HEK293A cells at 15 nM measured 5 mins post wash out by DiD dye-based confocal microscopic analysis in presence of alpha1 adrenergic receptor antagonist tamsulosin. The settings on record: HEK293-A. The format is cell-based. An outline of the steps: as §4

The nature of data set [8]: Drug uptake in HEK293A cells at 15 nM measured 5 mins post wash out by DiD dye-based confocal microscopic analysis. The format is ADME, cell-based. The note with it: human, hek293-a, 0.015 µM. An outline of the steps: as §3
The target of data set [9] is T4, Alpha-1A adrenergic receptor (Homo sapiens, UniProt P35348).
T4 sequence (P35348 whole entry): T2 sequence (whole entry)
Briefly: Displacement of [3H]-Prazosin from human alpha-1A adrenergic receptor transfected in CHO cell membranes after 2 hrs by microplate scintillation counting analysis. An outline of the steps: as §1

For data set [10], the target named is T5, Alpha-1B adrenergic receptor (Homo sapiens, UniProt P35368).
T5 sequence (P35368 whole entry): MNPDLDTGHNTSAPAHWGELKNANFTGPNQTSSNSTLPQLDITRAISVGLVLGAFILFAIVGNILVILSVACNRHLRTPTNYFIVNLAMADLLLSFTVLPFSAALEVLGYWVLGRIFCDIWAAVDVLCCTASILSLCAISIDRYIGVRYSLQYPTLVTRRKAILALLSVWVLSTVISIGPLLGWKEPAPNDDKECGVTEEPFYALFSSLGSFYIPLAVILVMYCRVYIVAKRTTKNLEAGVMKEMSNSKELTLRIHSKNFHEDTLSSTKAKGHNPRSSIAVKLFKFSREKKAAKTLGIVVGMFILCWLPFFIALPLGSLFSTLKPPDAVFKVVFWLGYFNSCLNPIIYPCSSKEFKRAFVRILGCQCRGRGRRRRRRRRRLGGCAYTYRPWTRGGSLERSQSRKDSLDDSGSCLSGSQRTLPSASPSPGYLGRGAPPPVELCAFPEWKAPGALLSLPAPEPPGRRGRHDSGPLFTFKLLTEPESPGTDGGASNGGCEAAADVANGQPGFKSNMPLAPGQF
Briefly: Displacement of [3H]-Prazosin from human alpha-1B adrenergic receptor transfected in CHO cell membranes after 2 hrs by microplate scintillation counting analysis. In outline:
as §1

A short description of data set [11]: Drug uptake in plasma membrane of HEK293A cells transfected with alpha-1A adrenergic receptor at 50 nM measured 5 mins post wash out by DiD dye-based confocal microscopic analysis. It is filed as ADME. The settings on record: human, hek293-a, 0.05 µM. An outline of the steps:
(§5)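 α1A-AR- or α1D-AR-transfected HEK293A cells, or untransfected HEK293A cells as the receptor-free control, were incubated with the probe plus DiD (red, colocalization) for 5 min at 37 °C. Probe signal was compared with the DiD-stained surface for subcellular localization by fluorescence microscopy.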

Data set [12] can be described thus: Drug uptake in cytoplasm of HEK293A cells transfected with alpha-1D adrenergic receptor at 50 nM measured 5 mins post wash out by DiD dye-based confocal microscopic analysis. The note with it: human, hek293-a, 0.05 µM. The format is ADME, cell-based. An outline of the steps:
as §5

Data set [13] is described as follows: Drug uptake in plasma membrane of HEK293A cells transfected with alpha-1D adrenergic receptor at 50 nM measured 5 mins post wash out by DiD dye-based confocal microscopic analysis. The note with it: human, hek293-a, 0.05 µM. It is filed as ADME, cell membranes. An outline of the steps:
as §5

For data set [14], the target named is T2, Alpha-1A adrenergic receptor (Homo sapiens). As to the kind of experiment: Binding affinity to alpha-1A adrenergic receptor (unknown origin) transfected in HEK293A cells at 20 nM after 5 mins by DiD dye-based confocal microscopic analysis. It is filed as cell-based. The note with it: HEK293-A. In outline:
as §5

Data set [15] shares this target. As to the kind of experiment: Binding affinity to alpha-1A adrenergic receptor (unknown origin) transfected in HEK293A cells at 20 nM after 5 mins by DiD dye-based confocal microscopic analysis in presence of alpha1 adrenergic receptor antagonist tamsulosin. It is filed as cell-based. The settings on record: HEK293-A. In outline: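 Transfected HEK293A cells expressing α1A-AR or α1D-AR were incubated with the probe, DiD and tamsulosin as competing α1-AR antagonist for 5 min at 37 °C. Fluorescence labelling was imaged by confocal microscopy.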

A short description of data set [16]: Drug uptake in HEK293A cells at 20 nM after 5 mins by DiD dye-based confocal microscopic analysis. It is filed as ADME, cell-based. The note with it: human, hek293-a, 0.02 µM. In outline: as §5

pIC50, pKi: −log10 of the molar value. Calls of active or inactive are those of the source. No cut-off for these calls is given here.

As to `COc1cc2nc(N3CCN(C(=O)c4cc5ccc(O)cc5oc4=O)CC3)nc(N)c2cc1OC`, the pIC50 in data set [1] was > 8.30; in data set [2], < 4.00; in data set [3], < 4.00; in data set [9] it was 8.41; in data set [10], > 8.30. The outcome in data set [4] and in [5] was Active. Also, the result in [6] and in [7] was inactive. In addition, the Drug uptake entry in data set [8], in data set [11], in [12] and in [13] was “Active” in each case. In data set [9], the pKi was 8.68.

On to `CCN(CC)c1ccc2cc(-n3cc(CN4CCN(c5nc(N)c6cc(OC)c(OC)cc6n5)CC4)nn3)c(=O)oc2c1`, for which the pIC50 in data set [1] is 7.34; in data set [2], 4.59; in data set [3] it was 4.77; in data set [9] it was 7.28; in [10], 7.28. In addition, the pKi in data set [1] is 7.56; in data set [9], 7.52; in data set [10], 7.52. Besides, the outcome in [14] was Active. The result in data set [15] was inactive. The Drug uptake entry in data set [16] is recorded as “Active”.

`COc1cc2nc(N3CCN(C(=O)C4COc5ccccc5O4)CC3)nc(N)c2cc1OC` (configuration not stated) [DOXAZOSIN]: the pIC50 in [2] is 4.72; in data set [3], 4.66.
